Key:
[1] = Permeability across apical side at pH 6.5 to basolateral side at pH 7.4 in human Caco2 cells assessed as compound recovery at 10 uM; format: ADME, cell-based; conditions: caco-2, pH 6.5, 10 µM
[2] = Permeability across basolateral side at pH 6.5 to apical side at pH 7.4 in human Caco2 cells assessed as compound recovery at 10 uM; format: ADME, cell-based; conditions: caco-2, pH 6.5, 10 µM
[3] = target: T1, Monocarboxylate transporter 1 (Rattus norvegicus, UniProt P53987); test: Inhibition of MCT1 in rat brain endothelial 4 cells assessed as L-[14C]-Lactate Uptake after 15 mins by scintillation spectrometric analysis; format: cell-based
T1 sequence (P53987 whole entry): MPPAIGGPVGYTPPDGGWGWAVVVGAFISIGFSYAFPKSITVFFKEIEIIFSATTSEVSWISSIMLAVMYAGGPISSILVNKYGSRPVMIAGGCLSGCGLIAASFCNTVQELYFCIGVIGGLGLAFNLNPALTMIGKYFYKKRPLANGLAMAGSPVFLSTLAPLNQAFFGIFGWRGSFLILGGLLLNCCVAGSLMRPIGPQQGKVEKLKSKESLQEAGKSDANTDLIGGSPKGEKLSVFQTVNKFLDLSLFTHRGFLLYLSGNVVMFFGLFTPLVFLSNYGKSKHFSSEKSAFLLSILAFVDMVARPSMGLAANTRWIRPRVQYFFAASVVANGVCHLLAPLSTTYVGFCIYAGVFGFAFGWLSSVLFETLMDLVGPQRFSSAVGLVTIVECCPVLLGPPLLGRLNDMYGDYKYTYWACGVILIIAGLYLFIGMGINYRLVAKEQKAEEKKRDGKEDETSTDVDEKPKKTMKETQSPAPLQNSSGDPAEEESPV

[4] = Cytotoxicity against mouse GL261 cells expressing luc2 assessed as reduction in cell viability after 72 hrs by MTT assay; format: functional, cell-based; conditions: GL261, 72 h
Procedure, shortened: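 GL261-luc2 cells grown in DMEM, 10% FBS, 50 μg/mL geneticin, penicillin-streptomycin; 5 × 10^3 cells/well, 24 h at 37 °C, 5% CO2, then compound in replicate for 72 h.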

[5] = test system: MDA-MB-231; test: Cytotoxicity against human MDA-MB-231 cells expressing luc2 assessed as reduction in cell viability after 72 hrs by MTT assay; format: functional, cell-based; conditions: MDA-MB-231, 72 h
Procedure, shortened: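 MDA-MB-231 cells grown in DMEM, 10% FBS, penicillin-streptomycin; 5 × 10^3 cells/well, 24 h at 37 °C, 5% CO2, then compound in replicate for 72 h.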

[6] = Antitumor activity against MCT1 expressing mouse GL261 cells coexpressing luc2 syngrafted in C57BL/6 mouse assessed as tumor growth inhibition at 20 mg/kg, ip qd; format: functional; conditions: C57BL/6, GL261, ip, read-out: TGI
Procedure, shortened: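 GL261-luc2 cells (5 × 10^6) in 1:1 matrigel-PBS injected into right flank of C57BL/6 mice (male and female); randomized, n = 6; dosing began at tumor volume 200 mm3; vehicle 10% DMSO in saline. Caliper measurement every 2–3 days, V = ab²/2. At study end tumors excised and weighed; % inhibition = [(C − T)/C] × 100 on mean tumor weights. Mann-Whitney test.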

[7] = test system: MDA-MB-231; test: Antitumor activity against MCT4 expressing human MDA-MB-231 cells coexpressing luciferase xenografted in SCID mouse assessed as tumor growth inhibition at 0.5 mg/kg, ip for 5 days per week measured on day 19; format: functional; conditions: MDA-MB-231, ip, read-out: TGI
Procedure, shortened: (§1)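 Female SCID mice, right flank injected with 10 × 10^6 MDA-MB-231 cells in 1:1 matrigel-PBS; randomized, n = 6; dosing started at mean tumor volume ~100 mm3; vehicle 10% DMSO in saline. Study ended day 19; tumors excised and weighed; % inhibition = [(C − T)/C] × 100 from mean tumor weights versus vehicle. Mann-Whitney test.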

[8] = Efflux ratio of permeability from basolateral to apical side over apical to basolateral side in human Caco2 cells; format: ADME, cell-based; conditions: caco-2
[9] = test system: Mus musculus; test: Toxicity in CD-1 mouse assessed as change in body weight at 20 mg/kg, ip qd; format: organism-based; conditions: in vivo
Procedure, shortened: (§2)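 Healthy CD-1 mice were dosed once daily, either 20 mg/kg ip or 100 mg/kg by oral gavage. Control mice received vehicle (10% DMSO in saline). Animals were monitored for mortality, body weight change and apparent side effects, compared with the vehicle group. The study was conducted by GenScript under an approved IACUC protocol.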

[10] = test system: Mus musculus; test: Toxicity in CD-1 mouse assessed as change in body weight at 100 mg/kg, administered via oral gavage qd; format: organism-based; conditions: in vivo; procedure, shortened: as §2
[11] = test system: Mus musculus; test: Toxicity in CD-1 mouse assessed as visible toxic effects at 20 mg/kg, ip qd; format: organism-based; conditions: in vivo; procedure, shortened: as §2
[12] = test system: Mus musculus; test: Toxicity in CD-1 mouse assessed as visible toxic effects at 100 mg/kg, administered via oral gavage qd; format: organism-based; conditions: in vivo; procedure, shortened: as §2
[13] = test system: Mus musculus; test: Toxicity in CD-1 mouse assessed as mortality at 20 mg/kg, ip qd; format: organism-based; conditions: in vivo; procedure, shortened: as §2
[14] = test system: Mus musculus; test: Toxicity in CD-1 mouse assessed as mortality at 100 mg/kg, administered via oral gavage qd; format: organism-based; conditions: in vivo; procedure, shortened: as §2
[15] = test system: MDA-MB-231; test: Antitumor activity against MCT4 expressing human MDA-MB-231 cells coexpressing luciferase xenografted in SCID mouse assessed as tumor growth inhibition at 20 mg/kg, ip qd measured on day 19; format: functional; conditions: MDA-MB-231, ip, 456 h, read-out: TGI; procedure, shortened: as §1
[16] = test system: MDA-MB-231; test: Antitumor activity against MCT4 expressing human MDA-MB-231 cells coexpressing luciferase xenografted in SCID mouse assessed as tumor growth inhibition at 100 mg/kg, administered via oral gavage qd measured on day 19; format: functional; conditions: MDA-MB-231, po, 456 h, read-out: TGI; procedure, shortened: as §1

| SMILES | Drug recovery [1] | Drug recovery [2] | IC50 [3] | IC50 [4] | IC50 [5] | also measured |
| --- | --- | --- | --- | --- | --- | --- |
| CC(CCc1ccccc1)NCC(O)c1ccc(O)c(C(N)=O)c1 (stereo not given) [LABETALOL] | 66% | 72% | – | – | – | – |
| C=CCN(CC=C)c1ccc2cc(C(=O)O)c(=O)oc2c1 | – | – | 0.17 µM | > 250 µM | > 250 µM | – |
| CC(C)NCC(O)COc1cccc2ccccc12 (stereo not given) [PROPRANOLOL] | 67% | 80% | – | – | – | – |
| C#CCN(CC#C)c1ccc2cc(C(=O)O)c(=O)oc2c1 | – | – | 0.21 µM | > 250 µM | > 250 µM | – |
| CCCN(CCC)c1ccc2cc(C(=O)O)c(=O)oc2c1 | – | – | 0.45 µM | > 250 µM | > 250 µM | – |
| COc1cc2c(c(OC)c1OC)-c1ccc(OC)c(=O)cc1[C@@H](NC(C)=O)CC2 [COLCHICINE] | 75% | – | – | – | – | – |
| CNC(=C[N+](=O)[O-])NCCSCc1ccc(CN(C)C)o1 [RANITIDINE] | – | 85% | – | – | – | – |
| Cn1nnc2c(C(N)=O)ncn2c1=O [TEMOZOLOMIDE] | – | – | – | – | – | inhibition in vivo at 20 mg/kg [6]: 81% |
| COc1cccc2c1C(=O)c1c(O)c3c(c(O)c1C2=O)C[C@@](O)(C(=O)CO)C[C@@H]3O[C@H]1C[C@H](N)[C@H](O)[C@H](C)O1 [DOXORUBICIN] | – | – | – | – | – | inhibition in vivo at 0.5 mg/kg [7]: 50% |
| O=C(O)c1cc2ccc(N(Cc3ccccc3)Cc3ccccc3)cc2oc1=O | 34% | 55% | 0.09 µM | > 250 µM | 240 µM | Ratio [8]: 0.2; Activity [9]: Non-toxic; Activity [10]: Non-toxic; Activity [11]: Non-toxic; Activity [12]: Non-toxic; Activity [13]: Non-toxic; Activity [14]: Non-toxic; inhibition in vivo at 20 mg/kg [6]: 77%; inhibition in vivo at 20 mg/kg [15]: 10%; inhibition in vivo at 100 mg/kg [16]: 13% |
| O=C(O)c1cc2ccc(N3CCCC3)cc2oc1=O | – | – | 0.38 µM | > 250 µM | > 250 µM | – |

— ChEMBL document CHEMBL3813630, “Coumarin carboxylic acids as monocarboxylate transporter 1 inhibitors: In vitro and in vivo studies as potential anticancer agents” (Bioorg Med Chem Lett, 2016)
